# An excerpt weighted towards active compounds, which were near 2.3% of everything screened.
# Rpn11 block: blocks the human proteasome subunit Rpn11 | O00487 | human 26S proteasome, Ub4-pepOG fluorescence polarization; 20S core pre-blocked with epoxomicin | inhibition, % at 20 µM | 360,000 compounds, 0.59% hits | AID 588493;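 active means inhibition at 20 µM, scaled to each plate's controls, above about 33%, limit read from the data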
# STEP inh: inhibitors of human striatal-enriched phosphatase STEP; P54829; recombinant STEP, OMFP fluorogenic substrate, fluorescence; inhibition, % at 20 µM; 360,000 compounds, 0.25% hits; AID 588621;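 active means inhibition at 20 µM, scaled per plate between control wells, above about 37%, limit read from the data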;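 further: 0% = DMSO with enzyme and substrate and 100% = substrate only without enzyme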
# Target sequence (P54829 whole entry, looked up): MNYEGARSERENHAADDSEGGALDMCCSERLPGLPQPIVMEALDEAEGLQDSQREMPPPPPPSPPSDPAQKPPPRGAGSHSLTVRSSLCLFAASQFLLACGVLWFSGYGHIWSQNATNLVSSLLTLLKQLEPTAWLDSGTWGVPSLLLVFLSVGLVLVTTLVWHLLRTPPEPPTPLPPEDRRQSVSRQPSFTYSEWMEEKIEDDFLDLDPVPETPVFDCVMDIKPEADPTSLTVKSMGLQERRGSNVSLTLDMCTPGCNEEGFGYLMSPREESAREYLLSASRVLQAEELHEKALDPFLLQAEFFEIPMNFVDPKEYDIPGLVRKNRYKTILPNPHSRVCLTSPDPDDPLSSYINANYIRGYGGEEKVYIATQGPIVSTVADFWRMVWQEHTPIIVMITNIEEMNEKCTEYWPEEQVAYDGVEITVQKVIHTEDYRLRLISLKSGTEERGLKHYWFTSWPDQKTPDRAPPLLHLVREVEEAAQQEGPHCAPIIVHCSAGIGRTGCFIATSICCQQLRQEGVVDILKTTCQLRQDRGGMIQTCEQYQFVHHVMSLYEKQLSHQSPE
#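 Assay system: isolated STEP enzyme / Timing: 20 min at room temperature, dark / Doses: 20 µM, 1% DMSO / Technique: fluorescence intensity, excitation 480 nm, emission 540 nm / Reagent: fluorogenic phosphatase substrate OMFP at 25 µM final / Measure: percent inhibition scaled to no-enzyme and uninhibited-enzyme controls, plate-pattern corrected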
# DNMT1 block: DNMT1 (human) enzyme inhibition; P26358; inhibition (reported as % activation of signal), % at 10 µM; DNMT1 molecular beacon, Hinp1I cleavage, fluorescence; 360,000 compounds, 0.83% hits; AID 588458; in the data active means inhibition above about 50%
# Scp1 inh: inhibitors of human Scp-1 phosphatase; 340,000 compounds, 0.88% hits; Recombinant Scp1, phosphopeptide, malachite green phosphate absorbance; Q9GZU7; inhibition, % at 20 µM; AID 493091;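 active means inhibition above about 50% at 20 µM, limit read from the data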;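 further: plate controls were DMSO wells with enzyme for no effect and wells lacking enzyme for full effect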
#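 Test system: SCP-1 phosphatase catalytic domain, residues 76-261 | Compound dosing: One concentration, 20 µM, with 1.0% DMSO | Schedule: 45 min room-temperature reaction, 5 min colour, 30 min stabiliser | Detection: Absorbance at 630 nm | Read-out basis: % inhibition of SCP-1 phosphate liberation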
# SUMO1-SIM PPI: modulators of human SUMO1-mediated protein-protein interactions; P63165; SUMO1 binding to a labelled peptide, TR-FRET, 1 h; inhibition, % at 20 µM; 360,000 compounds, 0.33% hits; in the data active means inhibition above about 37%
# Target sequence (P63165 whole entry, looked up): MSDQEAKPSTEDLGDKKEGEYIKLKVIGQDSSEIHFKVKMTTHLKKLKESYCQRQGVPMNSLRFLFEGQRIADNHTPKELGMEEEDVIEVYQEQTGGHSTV
# LMPTP inh: blocks human LMPTP phosphatase. P24666. inhibition, % at 20 µM. recombinant LMPTP-A, OMFP fluorogenic substrate, fluorescence intensity. 360,000 compounds, 0.22% hits;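 active means compounds that cut the enzyme signal by at least half of the control window in the single-dose screen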;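 further: plate controls were DMSO wells with enzyme plus substrate for no effect and substrate without enzyme for full effect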
#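 Buffer or medium: Bis-Tris pH 6.0, DTT, detergent; Assay system: LMPTP-A enzyme; Quantity: 0.625 nM enzyme; Detection: endpoint fluorescence intensity; Times: 50 min dark incubation at room temperature; Controls: substrate-only low control, DMSO enzyme-plus-substrate high control; Doses: single 20 µM dose; Read-out: percent inhibition versus substrate-only and uninhibited controls; Reagent: 400 µM OMFP.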
# * hit, by the source's call; / = no result given.
SMILES,Rpn11 block,STEP inh,DNMT1 block,Scp1 inh,SUMO1-SIM PPI,LMPTP inh
COc1ccc(OCC(=O)Nc2cccc(NC(=O)c3ccco3)c2)cc1,-3.3,3.6,-2.7,-4.0,4.4,-1.9
Cc1sc(NC(=O)CSc2nnc3scc(-c4ccccc4)n23)c(C#N)c1C,2.0,1.7,7.3,-6.4,44.6*,1.2
CCOc1cc(/C=N/Nc2ccc(S(=O)(=O)Nc3ccccc3C(=O)O)cc2[N+](=O)[O-])cc(Cl)c1O,4.1,3.2,-19.2,/,66.3*,24.0
C[C@H]1CN([C@@H](C)CO)C(=O)c2cccc(NS(=O)(=O)c3cn(C)cn3)c2O[C@H]1CN(C)S(C)(=O)=O,1.2,-1.7,2.1,10.6,-2.1,-0.8
CCOc1cc(/C=C2/C(=O)N(c3ccccc3)N=C2C)ccc1OC(=O)c1ccco1,5.5,18.5,-2.7,0.4,7.1,8.9
CC(=O)c1ccc(NC(=O)c2ccc(N3C(=O)c4cccnc4C3=O)cc2)cc1,0.6,1.9,-4.5,7.0,41.2*,3.2
Clc1cccc(-c2ccc(C3Nc4cccc5cccc(c45)N3)o2)c1,-19.2,0.3,43.6,10.6,15.1,53.2*
Cc1cc(C)c2c(N)c(C(=O)Nc3ccc([N+](=O)[O-])cc3)sc2n1,-0.7,18.6,-9.6,39.3,43.9*,28.1
Cc1ccc(S(=O)(=O)CCC(=O)Nc2cccc(C)c2)cc1,1.5,-3.0,-1.6,-3.9,1.2,-2.6
CCOc1ncc(S(=O)(=O)N2CCN(CC)CC2)cc1C(=O)O,-4.9,1.9,0.5,-11.6,-0.1,-1.4
COC(=O)c1c(NC(=O)c2cccc(S(=O)(=O)N3CCN(C)CC3)c2)sc(C)c1C,-0.9,4.5,-5.8,3.9,2.7,-2.7
COc1cc(C2C(C#N)=C(N)Oc3cc(C)oc(=O)c32)cc2c1OCO2 (configuration not stated),10.5,-1.3,18.6,3.4,46.4*,1.4
COc1cc(-c2cccs2)cc(=O)c2c(C)oc(C)c12,-10.4,2.1,70.9*,-3.7,13.3,3.2
CNC(=S)N/N=C1\C(=O)c2cccc3cccc1c23,0.4,0.7,-7.3,-4.8,-11.4,2.2
Cc1cc(C)c(Nc2cc(S(=O)(=O)O)c(N)c3c2C(=O)c2ccccc2C3=O)c(C)c1,-12.6,1.6,79.9*,27.4,74.0*,33.3
CCCCn1nnnc1C(c1cc2ccccc2o1)N1CCN(c2cc(C)nc3ccccc23)CC1 (configuration not stated),/,/,/,/,2.2,78.0*
COc1cccc2c1NC(C(=O)O)C1CC=CC21 (configuration not stated),-24.4,69.9*,97.6*,74.3*,52.1*,51.8*
Cc1cc(-c2ccccc2)nc(Nc2nc3c(C)cccc3c(=O)[nH]2)n1,30.2,-0.2,47.7,-8.4,52.6*,7.2
CCOC(=O)N=Nc1c2ccccc2c2nc3no[nH]c3nc12,-3.3,1.7,50.4*,-5.2,-15.0,5.3
COc1ccc(NC(=O)c2c[nH]c(=O)n(-c3ccc(C)c(C)c3)c2=O)c(OC)c1,1.9,-6.6,29.8,-9.8,42.5*,-3.6
COc1ccc(CCC(=O)OCC(=O)Nc2ccc3[nH]c(=O)[nH]c3c2)cc1,-3.1,4.6,-1.5,-4.7,11.0,0.0
CCOC(=O)c1nc2sc3c(c2c(=O)[nH]1)CCCC3,3.2,4.2,2.0,5.7,-0.2,0.6
O=C(Cn1c(=O)oc2ccccc21)NCC1COc2ccccc2O1 (configuration not stated),-0.2,-3.0,0.1,-6.9,-0.9,0.5
CCC(C)[C@H](NC(=O)N1CC(=O)Nc2ccccc21)C(=O)Nc1nccs1 (some centres not stated),-2.1,-0.9,-1.1,2.7,-2.9,-1.3
O=C(NCCCO)C(=O)Nc1cc2c3c(c1)CCN3C(=O)CC2,0.6,1.2,1.0,0.3,0.7,-0.3
SMILES,Rpn11 block,STEP inh,DNMT1 block,Scp1 inh,SUMO1-SIM PPI,LMPTP inh
CCOC(=O)C1=C(C)N(c2ccc(C)c(C)c2)C(=O)/C1=C\c1ccco1,1.6,2.0,3.7,-15.2,-4.5,2.9
CCOC(=O)c1c(C)[nH]c(C(=O)N/N=C/c2cc([N+](=O)[O-])ccc2O)c1C,3.1,4.6,-0.4,-7.5,-12.2,65.1*
COc1nccc(NCc2ccccc2)c1C#N,-5.9,-1.0,2.4,8.7,-7.4,-0.6
Nc1nn2cc(-c3ccc(Br)cc3)nc2c2ccccc12,6.7,-4.4,-3.5,0.2,64.6*,3.2
O=C(Nc1nccs1)c1cc(-c2ccccn2)nc2c(Cl)cccc12,-53.9,0.2,27.0,-4.8,53.4*,0.4
CCOC(=O)Cc1csc(N/N=C/c2cccc([N+](=O)[O-])c2)n1,-2.0,0.8,-0.3,0.7,-9.9,-0.4
Cc1cc2[nH]c3c(c[n+](C)c4ccccc34)c2cc1C,-14.4,5.4,28.3,35.6,-4.5,73.2*
O=C(COC(=O)c1ccc([N+](=O)[O-])s1)NC(c1ccccc1)c1ccccc1,1.0,-1.0,28.4,1.7,59.1*,-0.6
O=C(Nc1ccc(N2CCOCC2)cc1N1CCOCC1)c1ccc(Br)cc1,-4.3,-0.3,-3.7,4.0,5.7,-1.3
C#CCNCCS(=O)(=O)N(Cc1ccc(Br)cc1)[C@@H](CC(C)C)C(=O)O,4.2,3.9,-1.9,6.5,9.4,-1.4
Nc1nc(-c2ccco2)cs1,1.1,0.2,-4.2,-6.0,10.4,0.5
O=C(O)CCN1C(=O)/C(=C2\C(=O)N(Cc3ccccc3Cl)c3ccccc32)SC1=S,16.4,98.5*,88.9*,/,29.9,80.4*
Cc1cc(=O)[nH]c2ccccc12,3.5,1.1,0.9,-9.7,-2.0,-0.6
Cc1ccc(S(=O)(=O)c2nnn3c2nc(NCCCN2CCCC2=O)c2ccccc23)cc1C,-6.3,1.1,-1.2,2.9,56.2*,1.9
O=C(Nc1ccccc1C(F)(F)F)N1CCN(c2ccccn2)CC1,-4.9,0.2,-1.6,-6.0,2.0,-2.0
C/C=C/COC(=O)c1[nH]c2c(c1C)C(=O)CC(c1ccc(N(C)C)cc1)C2 (configuration not stated),17.3,-1.2,0.7,-0.4,4.0,4.2

# Screening results deposited in PubChem BioAssay by Sanford-Burnham Center for Chemical Genomics.
